In ChEMBL document CHEMBL1140003, “Bivalent ligand approach on 4-[2-(3-methoxyphenyl)ethyl]-1-(2-methoxyphenyl)piperazine: synthesis and binding affinities for 5-HT(7) and 5-HT(1A) receptors” (Bioorg Med Chem, 2007) one finds Ki data, which are given here for ten compounds.

Test [1] deals with 5-hydroxytryptamine receptor 7 (Rattus norvegicus, UniProt P32305). As to the kind of experiment: Displacement of [3H]LSD from rat recombinant 5HT7 receptor expressed in HEK293 cells. It is filed as cell-based. Put shortly:
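Membranes (30 µg) incubated 60 min at 37 °C with 2.5 nM [3H]LSD and 6–9 test concentrations in 50 mM Tris, 10 mM MgCl2, 0.5 mM EDTA, pH 7.4. Stopped by GF/A filtration (0.5% PEI pre-soak), cold-buffer washes; nonspecific binding defined by 10 µM 5-CT. Ki by nonlinear curve fit and Cheng–Prusoff; mean ± SEM of three experiments in triplicate.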

The target of test [2] is 5-hydroxytryptamine receptor 1A (Homo sapiens) (UniProt P08908). The test can be described thus: Displacement of [3H]-8-OH-DPAT from human recombinant 5HT1A receptor expressed in HEK293 cells. For orientation: In a radioligand displacement assay an active substance lowers the binding of a labelled ligand.
5-hydroxytryptamine receptor 1A (Homo sapiens), sequence (P08908 whole entry, looked up): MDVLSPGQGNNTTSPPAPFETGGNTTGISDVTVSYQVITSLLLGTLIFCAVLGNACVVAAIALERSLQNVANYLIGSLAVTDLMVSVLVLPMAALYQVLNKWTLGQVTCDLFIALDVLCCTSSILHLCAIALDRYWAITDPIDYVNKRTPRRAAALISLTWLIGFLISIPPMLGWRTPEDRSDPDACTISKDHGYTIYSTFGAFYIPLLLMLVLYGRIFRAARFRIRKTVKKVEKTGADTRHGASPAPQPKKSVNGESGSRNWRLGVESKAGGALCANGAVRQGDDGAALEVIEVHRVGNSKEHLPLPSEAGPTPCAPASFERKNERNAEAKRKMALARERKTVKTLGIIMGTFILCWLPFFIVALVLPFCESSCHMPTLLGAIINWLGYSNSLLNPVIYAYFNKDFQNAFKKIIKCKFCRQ

Each structure is given as a SMILES string.

5-hydroxytryptamine receptor 7, sequence (P32305 whole entry): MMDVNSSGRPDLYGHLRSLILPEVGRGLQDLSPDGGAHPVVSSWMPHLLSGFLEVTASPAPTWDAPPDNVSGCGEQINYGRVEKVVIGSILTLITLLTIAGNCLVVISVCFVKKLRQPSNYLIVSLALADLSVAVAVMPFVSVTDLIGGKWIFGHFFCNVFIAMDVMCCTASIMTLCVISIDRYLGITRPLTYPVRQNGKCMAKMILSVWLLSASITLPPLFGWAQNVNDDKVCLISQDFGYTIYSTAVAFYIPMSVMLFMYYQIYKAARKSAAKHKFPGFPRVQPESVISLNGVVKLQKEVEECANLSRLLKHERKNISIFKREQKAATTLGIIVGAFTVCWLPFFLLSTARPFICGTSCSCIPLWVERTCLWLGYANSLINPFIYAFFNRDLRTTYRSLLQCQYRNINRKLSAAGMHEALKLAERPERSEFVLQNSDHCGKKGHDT

For the compound `COc1ccccc1N1CCN(CCc2cccc(OCCCOc3cccc(CCN4CCN(c5ccccc5OC)CC4)c3)c2)CC1`, the Ki in test [1] amounted to 25 nM; in test [2], 5.6 nM.
As to `COc1ccccc1N1CCN(CCc2cccc(OCCOc3cccc(CCN4CCN(c5ccccc5OC)CC4)c3)c2)CC1`, the results for the Ki in test [1] and in test [2] were 41.1 nM and 2.2 nM, respectively.
Turning to `COc1ccccc1N1CCN(CCc2cccc(OCCCCCCCCOc3cccc(CCN4CCN(c5ccccc5OC)CC4)c3)c2)CC1`, the Ki in test [1] is 573 nM; in test [2] it was 4.8 nM.
In the case of `COc1ccccc1N1CCN(CCc2cccc(OCCCCOc3cccc(CCN4CCN(c5ccccc5OC)CC4)c3)c2)CC1`, the figures for the Ki in test [1] and in test [2] were 28.5 nM and 0.9 nM, respectively.
For `COc1ccccc1N1CCN(CCc2cccc(OCCCCCCCCCCOc3cccc(CCN4CCN(c5ccccc5OC)CC4)c3)c2)CC1`, in that order: 258 nM and 28.3 nM.
On to `COc1ccccc1N1CCN(CCc2cccc(OCCCCCCCCCCCCOc3cccc(CCN4CCN(c5ccccc5OC)CC4)c3)c2)CC1`, for which the Ki in test [2] worked out at 253 nM.
`COc1ccccc1N1CCN(CCc2cccc(OCCOCCOc3cccc(CCN4CCN(c5ccccc5OC)CC4)c3)c2)CC1`: the Ki in test [1] was 37 nM; in test [2] it was 0.62 nM.
For `COc1ccccc1N1CCN(CCc2cccc(OCCCCCOc3cccc(CCN4CCN(c5ccccc5OC)CC4)c3)c2)CC1`, in that order: 120 nM and 1.74 nM.
For `COc1ccccc1N1CCN(CCc2cccc(OC(=O)COCC(=O)Oc3cccc(CCN4CCN(c5ccccc5OC)CC4)c3)c2)CC1`, in that order: 43 nM and 2.74 nM.
In the case of `COc1ccccc1N1CCN(CCc2cccc(OCCCCCCOc3cccc(CCN4CCN(c5ccccc5OC)CC4)c3)c2)CC1`, the Ki in test [1] was 42.6 nM; in test [2], 1.6 nM.

Broadly, the Ki is a dissociation constant, usually derived from enzyme kinetics or from competition with a known ligand.
